Assay results taken from ChEMBL document CHEMBL1165905, “Synthesis of methyl-substituted xanthotoxol to clarify prooxidant effect of methyl on radical-induced oxidation of DNA” (Eur J Med Chem, 2010).
Calls of active or inactive are those of the source. No cut-off for these calls is given here.

Tests used:
[1] = Antioxidant activity assessed as protection against […]-induced oxidation of DNA […]; format: functional
[2] = Antioxidant activity assessed as galvinoxyl radical scavenging activity measured up to 210 mins; format: functional
Procedure, shortened: (§1)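 Radical was dissolved in ethanol to about 1.00 absorbance: DPPH read at 517 nm, galvinoxyl at 428 nm. Compound in ethanol was added at 200 μM final and absorbance decay recorded. Percent scavenged = (1 − Abs_detect/Abs_ref) × 100, plotted against incubation time.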

[3] = Antioxidant activity assessed as protection against Cu(2+)/[…]-induced DNA damage up to 180 mins by TBARS assay; format: functional
Procedure, shortened: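 DNA (2.0 mg/mL), CuSO4 (5.0 mM) and GSH (3.0 mM) in phosphate buffer (6.1 mM Na2HPO4, 3.9 mM NaH2PO4). Compound added from DMSO at 0.2 mM final. Incubated at 37 °C, with three tubes removed every 30 min and stopped with EDTA (30.0 mM final). TBARS read in the n-butanol layer at 535 nm. Oxidative percentage = (A_x/A_0) × 100 at 150 min relative to control.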

[4] = Antioxidant activity assessed as protection against […]-induced oxidation of DNA at 80 uM up to 675 mins
[5] = system: Radical scavenging activity; assay: Antioxidant activity assessed as DPPH radical scavenging activity measured up to 300 mins; format: functional; procedure, shortened: as §1
[6] = Antioxidant activity against beta-carotene and linoleic acid assessed as inhibition of bleaching of beta-carotene at 13.3 uM measured up to 540 mins by autooxidation assay; format: functional
Procedure, shortened: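 β-Carotene–linoleic acid emulsion with compound at 13.3 μM. Bleaching of β-carotene by peroxyl radicals from linoleic acid autoxidation was followed as absorbance at 460 nm and plotted against time.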

With `Cc1coc2c(O)c3oc(=O)cc(C)c3cc12` the Activity [1] was “Active”, the IC50 [2] was 170 µM and the Activity [3] was “Active”. The Activity [4] was “Active”, the IC50 [5] was 119 µM and the Activity [6] was “Active”.
In the case of `O=c1ccc2cc3ccoc3c(O)c2o1` [XANTHOTOXOL], the Activity [1] is reported as “Active”, the IC50 [2] is reported as 188 µM and the Activity [3] is reported as “Active”. For the same compound, the Activity [4] was “Active”, the IC50 [5] was 69.6 µM and the Activity [6] was “Active”.
In the case of `Cc1cc(=O)oc2c(O)c3occc3cc12`, the Activity [1] is reported as “Active”, the IC50 [2] is reported as 173 µM and the Activity [3] is reported as “Active”. For the same compound, the Activity [4] was “Active”, the IC50 [5] was 81.5 µM and the Activity [6] was “Active”.
